These results are taken from ChEMBL document CHEMBL1147823, “Conformationally constrained analogues of diacylglycerol. 26. Exploring the chemical space surrounding the C1 domain of protein kinase C with DAG-lactones containing aryl groups at the sn-1 and sn-2 positions” (J Med Chem, 2006).

Structures are written as SMILES.

The first experiment concerns the target T1, Protein kinase C delta type (Homo sapiens, UniProt Q05655). Kind of experiment: Ratio of binding affinity to PKCdeltaC1b in presence to absence of phospholipid.
Target sequence in this assay (Q05655 whole entry, looked up): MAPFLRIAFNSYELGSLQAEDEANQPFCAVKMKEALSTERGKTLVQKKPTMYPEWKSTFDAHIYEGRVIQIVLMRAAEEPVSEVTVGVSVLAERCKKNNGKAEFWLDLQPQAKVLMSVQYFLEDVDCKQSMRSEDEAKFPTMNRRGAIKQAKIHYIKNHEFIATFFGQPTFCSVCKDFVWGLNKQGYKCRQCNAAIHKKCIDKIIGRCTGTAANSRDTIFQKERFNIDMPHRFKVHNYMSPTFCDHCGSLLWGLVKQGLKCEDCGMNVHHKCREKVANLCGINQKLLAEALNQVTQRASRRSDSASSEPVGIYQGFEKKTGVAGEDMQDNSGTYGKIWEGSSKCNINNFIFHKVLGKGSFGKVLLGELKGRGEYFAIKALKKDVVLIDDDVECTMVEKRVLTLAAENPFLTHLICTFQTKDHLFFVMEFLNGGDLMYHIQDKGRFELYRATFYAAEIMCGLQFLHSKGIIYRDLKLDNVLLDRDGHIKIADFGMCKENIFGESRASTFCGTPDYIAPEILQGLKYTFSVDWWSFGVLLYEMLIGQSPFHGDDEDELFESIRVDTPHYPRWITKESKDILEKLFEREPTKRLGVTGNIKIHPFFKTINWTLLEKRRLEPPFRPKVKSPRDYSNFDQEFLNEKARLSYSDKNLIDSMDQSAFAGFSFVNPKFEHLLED
Take `CC(C)C(C/C=C1\CC(CO)(COC(=O)c2ccc(O)cc2)OC1=O)C(C)C` (stereo unspecified): the Ratio Ki is 17.

For the molecule `CC(C)C(CC(=O)OCC1(CO)C/C(=C\c2ccc(O)cc2)C(=O)O1)C(C)C` (stereo unspecified), the Ratio Ki is 121.

The next experiment has as its target Protein kinase C alpha type (Homo sapiens, UniProt P17252). Briefly: Displacement of [20-3H]PDBU from recombinant PKCalpha in presence of phosphatidylserine. The essentials: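 Competition binding with recombinant single-isozyme PKC-α as the target enzyme. Each ligand's ability to displace bound [20-³H]phorbol 12,13-dibutyrate was measured in the presence of phosphatidylserine. Ki values were derived from the competition, and both E- and Z-isomers were assayed.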
With `CC(C)C(CC(=O)OCC1(CO)C/C(=C\c2ccccc2O)C(=O)O1)C(C)C` (stereo unspecified), the inhibitory constant (Ki) (usually the equilibrium dissociation constant of an inhibitor or competing ligand from its target) stood at 22 nM.

In the case of `COc1ccc(C(=O)OCC2(CO)C/C(=C\CC(C(C)C)C(C)C)C(=O)O2)cc1` (stereo unspecified), the inhibition constant (Ki) stood at 36 nM.

As to `CCCCCC/C=C1\CC(CO)(COC(=O)CCCc2ccccc2)OC1=O` (stereo unspecified), the inhibition constant (Ki) was 27 nM.

Regarding `COc1cccc(C(=O)OCC2(CO)C/C(=C\CC(C(C)C)C(C)C)C(=O)O2)c1` (stereo unspecified), the Ki stood at 39 nM.

On to `CC(C)C(CC(=O)OCC1(CO)C/C(=C\c2cccc(O)c2)C(=O)O1)C(C)C` (stereo unspecified), for which the Ki stood at 17 nM.

Take `CCCCCCCCC/C=C1/CC(CO)(COC(=O)C2CCCCC2)OC1=O` (stereo unspecified): the inhibition constant Ki was determined as 5 nM.

Take `CC(C)C(CC(=O)OCC1(CO)C/C(=C\CCc2ccccc2)C(=O)O1)C(C)C` (stereo unspecified): the Ki was 9 nM.

Consider `CC(C)C(C/C=C1/CC(CO)(COC(=O)C2CCCCC2)OC1=O)C(C)C` (stereo unspecified), for which the Ki was 8 nM.

For the molecule `CCCCCCCCC/C=C1/CC(CO)(COC(=O)c2ccccc2)OC1=O` (stereo unspecified), the inhibition constant Ki stood at 9 nM.

`CC(C)C(C/C=C1\CC(CO)(COC(=O)c2ccc(O)cc2)OC1=O)C(C)C` (stereo unspecified): the inhibitory constant (Ki) was determined as 2400 nM.

Regarding `CC(C)C(C/C=C1/CC(CO)(COC(=O)c2cccc(O)c2)OC1=O)C(C)C` (stereo unspecified), the Ki is 406 nM.

In the case of `CC(C)C(C/C=C1\CC(CO)(COC(=O)C2CCCCC2)OC1=O)C(C)C` (stereo unspecified), the inhibitory constant (Ki) came to 10 nM.

Regarding `CC(C)C(C/C=C1\CC(CO)(COC(=O)c2ccccc2)OC1=O)C(C)C` (stereo unspecified), the Ki is 28 nM.

For `COc1ccccc1/C=C1\CC(CO)(COC(=O)CC(C(C)C)C(C)C)OC1=O` (stereo unspecified), the inhibition constant Ki was 16 nM.

Regarding `COc1ccc(C(=O)OCC2(CO)C/C(=C/CC(C(C)C)C(C)C)C(=O)O2)cc1` (stereo unspecified), the inhibitory constant (Ki) turned out to be 18 nM.

As to `CC(C)C(C/C=C1/CC(CO)(COC(=O)c2ccccc2O)OC1=O)C(C)C` (stereo unspecified), the Ki is 30 nM.

As for `CCCCCCC/C=C1/CC(CO)(COC(=O)CCc2ccccc2)OC1=O` (stereo unspecified), the Ki was found to be 14 nM.

`CC(C)C(C/C=C1/CC(CO)(COC(=O)c2ccccc2)OC1=O)C(C)C` (stereo unspecified): the Ki stood at 16 nM.

Turning to `CC(C)C(CC(=O)OCC1(CO)C/C(=C\c2ccc(O)cc2)C(=O)O1)C(C)C` (stereo unspecified), the inhibition constant Ki amounted to 19 nM.

On to `CCCCCCCCC/C=C1\CC(CO)(COC(=O)C2CCCCC2)OC1=O` (stereo unspecified), for which the Ki is 9 nM.

As for `COc1cccc(/C=C2\CC(CO)(COC(=O)CC(C(C)C)C(C)C)OC2=O)c1` (stereo unspecified), the Ki worked out at 12 nM.

As to `CC(C)C(C/C=C1/CC(CO)(COC(=O)c2ccc(O)cc2)OC1=O)C(C)C` (stereo unspecified), the inhibitory constant (Ki) stood at 983 nM.

As for `CCCCCCCC/C=C1/CC(CO)(COC(=O)Cc2ccccc2)OC1=O` (stereo unspecified), the Ki worked out at 45 nM.

Regarding `COc1ccc(/C=C2\CC(CO)(COC(=O)CC(C(C)C)C(C)C)OC2=O)cc1` (stereo unspecified), the Ki was determined as 7 nM.

`CCCCCCCCC/C=C1\CC(CO)(COC(=O)c2ccccc2)OC1=O` (stereo unspecified): the Ki worked out at 14 nM.

With `CCCCCCCC/C=C1\CC(CO)(COC(=O)Cc2ccccc2)OC1=O` (stereo unspecified), the inhibition constant (Ki) is 44 nM.

With `CC(C)C(C/C=C1\CC(CO)(COC(=O)c2ccccc2O)OC1=O)C(C)C` (stereo unspecified), the inhibition constant (Ki) came out at 67 nM.

As to `COc1ccccc1C(=O)OCC1(CO)C/C(=C\CC(C(C)C)C(C)C)C(=O)O1` (stereo unspecified), the Ki was determined as 73 nM.

For `CC(C)C(CC(=O)OCC1(CO)C/C(=C\c2ccccc2)C(=O)O1)C(C)C` (stereo unspecified), the Ki turned out to be 12 nM.

On to `CCCCCC/C=C1/CC(CO)(COC(=O)CCCc2ccccc2)OC1=O` (stereo unspecified), for which the Ki amounted to 17 nM.

As for `CC(C)C(C/C=C1\CC(CO)(COC(=O)c2cccc(O)c2)OC1=O)C(C)C` (stereo unspecified), the Ki came out at 670 nM.

On to `CCCCCCC/C=C1\CC(CO)(COC(=O)CCc2ccccc2)OC1=O` (stereo unspecified), for which the Ki came out at 18 nM.

In the case of `CC(C)C(CC(=O)OCC1(CO)C/C(=C\Cc2ccccc2)C(=O)O1)C(C)C` (stereo unspecified), the inhibition constant Ki came to 14 nM.

On to `COc1cccc(C(=O)OCC2(CO)C/C(=C/CC(C(C)C)C(C)C)C(=O)O2)c1` (stereo unspecified), for which the Ki came out at 24 nM.

For `COc1ccccc1C(=O)OCC1(CO)C/C(=C/CC(C(C)C)C(C)C)C(=O)O1` (stereo unspecified), the inhibition constant (Ki) came out at 23 nM.

Another experiment addresses T1, Protein kinase C delta type. Kind of experiment: Binding affinity to PKCdeltaC1b in absence of phospholipid.
Target sequence in this assay (Q05655 whole entry): as the sequence (Q05655 whole entry, looked up) above
In the case of `CC(C)C(C/C=C1\CC(CO)(COC(=O)c2ccc(O)cc2)OC1=O)C(C)C` (stereo unspecified), the Ki turned out to be 16900 nM.

`CC(C)C(CC(=O)OCC1(CO)C/C(=C\c2ccc(O)cc2)C(=O)O1)C(C)C` (stereo unspecified) displayed an inhibitory constant (Ki) of 170 nM.

The next experiment shares this target. Briefly: Binding affinity to PKCdeltaC1b in presence of phospholipid.
Target sequence in this assay (Q05655 whole entry): as the sequence (Q05655 whole entry, looked up) above
In the case of `CC(C)C(C/C=C1\CC(CO)(COC(=O)c2ccc(O)cc2)OC1=O)C(C)C` (stereo unspecified), the Ki came to 980 nM.

On to `CC(C)C(CC(=O)OCC1(CO)C/C(=C\c2ccc(O)cc2)C(=O)O1)C(C)C` (stereo unspecified), for which the inhibitory constant (Ki) amounted to 1.4 nM.
